pIC50: −log10 of the molar value.
Columns and labels:
[1] = Safety index, IC50 for transformed human kidney epithelial cells to IC50 for Entamoeba histolytica HM1:IMSS
HEK293 (human) = test: Cytotoxicity against human HEK293 cells after 44 hrs by MTT assay; settings: HEK293, 44 h
Entamoeba histolytica = test: Antiamoebic activity against Entamoeba histolytica HM1:IMSS after 72 hrs by microplate method; assay type: functional, organism-based
Outline: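 E. histolytica HM1:IMSS trophozoites in a microplate assay. Samples in DMSO plus medium (1 mg/mL), diluted to 0.1 mg/mL, then twofold serial dilutions. Inoculum 1.7 × 10^4 amoebae/well (viability by trypan blue), N2-gassed, 37 °C for 72 h. Cells methanol-fixed, eosin-stained, dye released in 0.1 N NaOH, OD 490 nm. % inhibition vs untreated control against log dose; IC50 by linear regression.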

[2] = Safety index, IC50 for human […] to IC50 for Entamoeba histolytica HM1:IMSS; assay type: toxicity, cell-based; settings: read-out: Ratio IC50
Outline: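 Safety index = IC50 in human kidney epithelial cells (MTT, 44 h + 4 h) divided by IC50 against E. histolytica HM1:IMSS (microplate eosin assay, 72 h).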

| pIC50 (Entamoeba histolytica) | SMILES | selectivity ratio [1] | pIC50 (HEK293 (human)) | selectivity ratio [2] |
| --- | --- | --- | --- | --- |
| 4.94 | NC(=S)N/N=C\c1c[nH]c2ccccc12 | > 8.68 | < 4.00 |  |
| 5.22 | Fc1ccc(NC(=S)N/N=C\c2c[nH]c3ccccc23)c(F)c1 |  |  | > 16.5 |
| 5.49 | Cc1ccc(NC(=S)N/N=C\c2c[nH]c3ccccc23)cc1 | > 30.8 | < 4.00 |  |
| 5.69 | Cc1ccccc1NC(=S)N/N=C\c1c[nH]c2ccccc12 | > 48.8 | < 4.00 |  |
| 5.61 | CN(Cc1ccccc1)C(=S)N/N=C\c1c[nH]c2ccccc12 | > 40.6 | < 4.00 |  |
| 5.16 | CCCNC(=S)N/N=C\c1c[nH]c2ccccc12 | > 14.6 | < 4.00 |  |
| 5.12 | CC(C)NC(=S)N/N=C\c1c[nH]c2ccccc12 | > 13.1 | < 4.00 |  |
| 5.24 | CC(C)CNC(=S)N/N=C\c1c[nH]c2ccccc12 | > 17.4 | < 4.00 |  |
| 5.26 | CCCCN(C)C(=S)N/N=C\c1c[nH]c2ccccc12 | > 18.2 | < 4.00 |  |
| 5.59 | CCN(CC)C(=S)N/N=C\c1c[nH]c2ccccc12 | > 38.8 | < 4.00 |  |
| 5.39 | CCCCNC(=S)N/N=C\c1c[nH]c2ccccc12 | > 24.4 | < 4.00 |  |
| 5.48 | S=C(NCc1ccccc1Cl)N/N=C\c1c[nH]c2ccccc12 | > 30.5 | < 4.00 |  |
| 5.89 | Cc1cccc(NC(=S)N/N=C\c2c[nH]c3ccccc23)c1 | > 77.5 | < 4.00 |  |
|  | Cc1ncc([N+](=O)[O-])n1CCO [METRONIDAZOLE] | > 55.2 | < 4.00 |  |
